Assay [1] deals with TRAF2 and NCK-interacting protein kinase (Homo sapiens) (UniProt Q9UKE5). Nature of the assay: Competitive binding affinity to TNIK (unknown origin) at 10 uM in presence of ATP relative to control. The method, boiled down:
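In vitro ATP-site competition binding assay across a diverse panel of 128 kinases, with compound tested at a single concentration. Kinase selectivity scores (S15) were calculated from the panel profiles.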

In assay [2] the target is Dual specificity protein kinase CLK4 (Homo sapiens) (UniProt Q9HAZ1). In words: Competitive binding affinity to CLK4 (unknown origin) at 10 uM in presence of ATP relative to control.
Assay [3] addresses T1, Serine/threonine-protein kinase 36 (Homo sapiens) (UniProt Q9NRP7).
T1 sequence (whole entry): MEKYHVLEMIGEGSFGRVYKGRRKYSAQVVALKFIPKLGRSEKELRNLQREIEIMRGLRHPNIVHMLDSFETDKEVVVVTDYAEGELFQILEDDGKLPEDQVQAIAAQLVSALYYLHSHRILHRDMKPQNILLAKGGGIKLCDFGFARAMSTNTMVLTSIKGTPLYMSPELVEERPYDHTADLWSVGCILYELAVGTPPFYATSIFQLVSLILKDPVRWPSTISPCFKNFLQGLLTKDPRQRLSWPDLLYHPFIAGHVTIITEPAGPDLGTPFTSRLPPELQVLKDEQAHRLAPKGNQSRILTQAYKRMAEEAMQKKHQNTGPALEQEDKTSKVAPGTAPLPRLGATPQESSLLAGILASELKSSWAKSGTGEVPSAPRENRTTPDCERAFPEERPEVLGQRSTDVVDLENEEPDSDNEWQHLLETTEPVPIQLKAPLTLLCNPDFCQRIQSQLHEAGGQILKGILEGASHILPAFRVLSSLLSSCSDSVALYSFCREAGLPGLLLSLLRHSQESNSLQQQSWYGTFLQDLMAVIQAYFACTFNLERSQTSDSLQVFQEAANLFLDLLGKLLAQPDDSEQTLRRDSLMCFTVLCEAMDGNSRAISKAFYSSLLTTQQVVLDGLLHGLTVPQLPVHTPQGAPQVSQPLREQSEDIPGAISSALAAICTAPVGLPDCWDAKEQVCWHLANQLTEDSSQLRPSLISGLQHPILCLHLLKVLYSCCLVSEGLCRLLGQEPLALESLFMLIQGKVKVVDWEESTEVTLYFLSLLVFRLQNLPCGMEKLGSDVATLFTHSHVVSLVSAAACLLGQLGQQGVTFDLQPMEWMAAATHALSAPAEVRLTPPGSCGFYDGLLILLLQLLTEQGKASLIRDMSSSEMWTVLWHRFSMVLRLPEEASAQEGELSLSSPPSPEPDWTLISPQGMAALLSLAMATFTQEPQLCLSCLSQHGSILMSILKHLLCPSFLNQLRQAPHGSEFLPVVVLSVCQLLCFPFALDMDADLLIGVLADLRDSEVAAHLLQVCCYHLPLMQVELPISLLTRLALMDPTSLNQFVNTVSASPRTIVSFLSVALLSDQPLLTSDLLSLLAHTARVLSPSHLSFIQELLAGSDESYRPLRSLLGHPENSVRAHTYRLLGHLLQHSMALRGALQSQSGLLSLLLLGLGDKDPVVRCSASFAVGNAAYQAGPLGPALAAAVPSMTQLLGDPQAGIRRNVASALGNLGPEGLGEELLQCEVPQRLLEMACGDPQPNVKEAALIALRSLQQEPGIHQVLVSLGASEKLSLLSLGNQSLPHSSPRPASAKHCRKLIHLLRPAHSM
Nature of the assay: Competitive binding affinity to STK36 (unknown origin) at 10 uM in presence of ATP relative to control. An outline of the steps: (§1)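 In vitro ATP-site competition binding assay across a diverse panel of 128 kinases, with each compound tested at a single concentration. Kinase binding is expressed relative to control.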

Assay [4] concerns the target AP2-associated protein kinase 1 (Homo sapiens) (UniProt Q2M2I8). Nature of the assay: Competitive binding affinity to AAK1 (unknown origin) at 10 uM in presence of ATP relative to control. An outline of the steps:
as §1

The target in assay [5] is T2, Ephrin type-B receptor 1 (Homo sapiens) (UniProt P54762).
T2 sequence (whole entry): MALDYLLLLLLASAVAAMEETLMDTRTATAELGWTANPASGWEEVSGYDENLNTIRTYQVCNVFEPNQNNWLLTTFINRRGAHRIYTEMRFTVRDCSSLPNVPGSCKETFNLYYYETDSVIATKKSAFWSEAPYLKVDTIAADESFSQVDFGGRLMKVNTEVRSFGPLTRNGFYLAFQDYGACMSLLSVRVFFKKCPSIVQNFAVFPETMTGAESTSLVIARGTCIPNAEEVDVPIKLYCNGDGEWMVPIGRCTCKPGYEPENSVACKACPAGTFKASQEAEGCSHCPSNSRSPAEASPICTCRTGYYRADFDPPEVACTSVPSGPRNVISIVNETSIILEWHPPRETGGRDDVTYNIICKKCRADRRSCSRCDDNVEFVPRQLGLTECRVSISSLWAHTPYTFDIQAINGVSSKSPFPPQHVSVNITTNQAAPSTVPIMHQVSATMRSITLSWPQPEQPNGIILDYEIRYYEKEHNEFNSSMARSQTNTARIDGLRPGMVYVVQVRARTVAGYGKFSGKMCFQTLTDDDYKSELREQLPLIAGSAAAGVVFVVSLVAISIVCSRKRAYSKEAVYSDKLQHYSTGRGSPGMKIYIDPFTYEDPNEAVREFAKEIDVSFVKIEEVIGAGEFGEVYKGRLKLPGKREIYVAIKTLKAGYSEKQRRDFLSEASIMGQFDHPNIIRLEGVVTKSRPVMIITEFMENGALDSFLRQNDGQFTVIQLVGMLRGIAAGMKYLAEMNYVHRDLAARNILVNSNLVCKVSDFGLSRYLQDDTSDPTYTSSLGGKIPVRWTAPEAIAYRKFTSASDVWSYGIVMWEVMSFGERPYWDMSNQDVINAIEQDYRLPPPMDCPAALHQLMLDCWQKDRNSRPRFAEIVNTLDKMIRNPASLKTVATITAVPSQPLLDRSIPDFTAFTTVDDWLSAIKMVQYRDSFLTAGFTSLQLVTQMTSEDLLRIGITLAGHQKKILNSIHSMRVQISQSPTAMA
In words: Competitive binding affinity to EPHB1 (unknown origin) at 10 uM in presence of ATP relative to control. The method, boiled down:
(§2)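 In vitro ATP-site competition binding assay, part of profiling against a diverse panel of 128 kinases. Each compound was tested at a single concentration of 10 µM. Kinome selectivity was summarized as S15 selectivity scores.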

The target of assay [6] is Calcium/calmodulin-dependent protein kinase kinase 1 (Homo sapiens) (UniProt Q8N5S9). In words: Competitive binding affinity to CAMKK1 (unknown origin) at 10 uM in presence of ATP relative to control.
In assay [7] the target is Mitogen-activated protein kinase 1 (Homo sapiens, UniProt P28482). Nature of the assay: Competitive binding affinity to ERK2 (unknown origin) at 10 uM in presence of ATP relative to control. An outline of the steps: as §2
For assay [8], the target named is Ephrin type-A receptor 2 (Homo sapiens) (UniProt P29317). In words: Competitive binding affinity to EPHA2 (unknown origin) at 10 uM in presence of ATP relative to control. An outline of the steps: as §2
Chain of Ephrin type-A receptor 2 (Homo sapiens) (P29317 whole entry): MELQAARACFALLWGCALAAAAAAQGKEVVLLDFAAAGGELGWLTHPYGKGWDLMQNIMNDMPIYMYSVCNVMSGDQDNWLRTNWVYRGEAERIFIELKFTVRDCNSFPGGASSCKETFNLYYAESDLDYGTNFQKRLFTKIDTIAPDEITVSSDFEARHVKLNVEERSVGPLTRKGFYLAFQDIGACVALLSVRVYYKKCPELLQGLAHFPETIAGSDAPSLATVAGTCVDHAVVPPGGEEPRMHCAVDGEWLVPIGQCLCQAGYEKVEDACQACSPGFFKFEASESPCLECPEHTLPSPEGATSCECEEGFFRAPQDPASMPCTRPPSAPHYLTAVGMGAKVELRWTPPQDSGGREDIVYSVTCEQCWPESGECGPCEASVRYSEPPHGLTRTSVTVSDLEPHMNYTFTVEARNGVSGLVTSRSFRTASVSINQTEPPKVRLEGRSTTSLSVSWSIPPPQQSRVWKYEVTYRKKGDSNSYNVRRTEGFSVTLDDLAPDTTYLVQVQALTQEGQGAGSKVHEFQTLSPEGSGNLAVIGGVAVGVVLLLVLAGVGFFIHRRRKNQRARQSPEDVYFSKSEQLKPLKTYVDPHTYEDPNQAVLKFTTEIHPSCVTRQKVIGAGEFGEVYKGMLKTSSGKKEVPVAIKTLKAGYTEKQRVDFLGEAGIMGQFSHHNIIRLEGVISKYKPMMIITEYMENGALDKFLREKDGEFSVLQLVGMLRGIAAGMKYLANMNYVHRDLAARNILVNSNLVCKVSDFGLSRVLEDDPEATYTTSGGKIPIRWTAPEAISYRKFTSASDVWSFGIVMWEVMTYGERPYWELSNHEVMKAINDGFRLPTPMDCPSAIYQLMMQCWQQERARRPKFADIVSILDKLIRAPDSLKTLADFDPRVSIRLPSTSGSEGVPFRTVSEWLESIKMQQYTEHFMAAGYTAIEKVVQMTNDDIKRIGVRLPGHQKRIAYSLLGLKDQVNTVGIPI

Chain of TRAF2 and NCK-interacting protein kinase (Homo sapiens) (Q9UKE5 whole entry, looked up): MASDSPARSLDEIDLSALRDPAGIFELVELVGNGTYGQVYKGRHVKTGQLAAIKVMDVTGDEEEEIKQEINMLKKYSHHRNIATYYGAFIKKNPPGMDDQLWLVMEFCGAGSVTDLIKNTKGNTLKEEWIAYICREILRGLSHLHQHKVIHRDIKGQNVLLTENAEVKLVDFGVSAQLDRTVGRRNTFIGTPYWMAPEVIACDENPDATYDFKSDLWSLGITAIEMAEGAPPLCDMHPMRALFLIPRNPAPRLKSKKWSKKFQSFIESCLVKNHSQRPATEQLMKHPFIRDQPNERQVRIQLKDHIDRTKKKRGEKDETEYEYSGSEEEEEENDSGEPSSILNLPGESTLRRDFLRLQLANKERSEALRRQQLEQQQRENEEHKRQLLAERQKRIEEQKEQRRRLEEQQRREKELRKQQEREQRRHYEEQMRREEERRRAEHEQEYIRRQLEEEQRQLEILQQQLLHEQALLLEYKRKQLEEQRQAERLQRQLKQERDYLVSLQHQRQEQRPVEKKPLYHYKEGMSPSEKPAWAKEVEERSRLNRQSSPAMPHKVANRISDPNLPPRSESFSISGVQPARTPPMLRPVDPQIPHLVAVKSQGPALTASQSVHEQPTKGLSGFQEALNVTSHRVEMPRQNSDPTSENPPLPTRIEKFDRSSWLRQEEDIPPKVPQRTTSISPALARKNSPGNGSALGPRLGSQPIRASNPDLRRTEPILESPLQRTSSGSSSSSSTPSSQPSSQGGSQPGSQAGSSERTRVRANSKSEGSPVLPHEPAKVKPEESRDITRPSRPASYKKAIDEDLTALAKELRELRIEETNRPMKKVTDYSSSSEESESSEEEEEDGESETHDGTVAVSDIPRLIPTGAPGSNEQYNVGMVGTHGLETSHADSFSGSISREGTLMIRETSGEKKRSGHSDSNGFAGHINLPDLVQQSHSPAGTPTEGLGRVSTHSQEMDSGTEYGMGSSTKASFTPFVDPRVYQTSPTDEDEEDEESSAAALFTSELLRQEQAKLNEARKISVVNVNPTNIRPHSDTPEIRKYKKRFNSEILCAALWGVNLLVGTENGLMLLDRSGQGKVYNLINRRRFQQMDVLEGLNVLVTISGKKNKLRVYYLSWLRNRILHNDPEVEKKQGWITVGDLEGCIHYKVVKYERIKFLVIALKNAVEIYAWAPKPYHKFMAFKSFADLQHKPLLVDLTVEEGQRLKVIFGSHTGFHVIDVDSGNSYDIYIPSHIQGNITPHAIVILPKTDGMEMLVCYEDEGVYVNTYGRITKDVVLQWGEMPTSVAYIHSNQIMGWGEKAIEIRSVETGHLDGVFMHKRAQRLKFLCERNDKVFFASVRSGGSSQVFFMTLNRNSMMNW
Chain of Dual specificity protein kinase CLK4 (Homo sapiens) (Q9HAZ1 whole entry, looked up): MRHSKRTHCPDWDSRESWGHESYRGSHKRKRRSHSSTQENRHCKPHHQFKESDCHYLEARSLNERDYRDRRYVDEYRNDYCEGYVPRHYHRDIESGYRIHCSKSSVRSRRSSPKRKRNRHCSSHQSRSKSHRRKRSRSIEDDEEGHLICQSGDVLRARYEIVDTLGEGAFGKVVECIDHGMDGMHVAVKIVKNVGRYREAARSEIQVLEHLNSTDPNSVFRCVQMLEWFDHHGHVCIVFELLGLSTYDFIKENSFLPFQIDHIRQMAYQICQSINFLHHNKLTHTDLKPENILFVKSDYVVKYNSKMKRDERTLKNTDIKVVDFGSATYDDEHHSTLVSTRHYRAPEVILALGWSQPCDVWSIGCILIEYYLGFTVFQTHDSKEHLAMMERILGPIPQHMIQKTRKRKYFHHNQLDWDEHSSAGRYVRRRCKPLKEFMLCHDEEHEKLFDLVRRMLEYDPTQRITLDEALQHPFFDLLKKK
Chain of Calcium/calmodulin-dependent protein kinase kinase 1 (Homo sapiens) (Q8N5S9 whole entry, looked up): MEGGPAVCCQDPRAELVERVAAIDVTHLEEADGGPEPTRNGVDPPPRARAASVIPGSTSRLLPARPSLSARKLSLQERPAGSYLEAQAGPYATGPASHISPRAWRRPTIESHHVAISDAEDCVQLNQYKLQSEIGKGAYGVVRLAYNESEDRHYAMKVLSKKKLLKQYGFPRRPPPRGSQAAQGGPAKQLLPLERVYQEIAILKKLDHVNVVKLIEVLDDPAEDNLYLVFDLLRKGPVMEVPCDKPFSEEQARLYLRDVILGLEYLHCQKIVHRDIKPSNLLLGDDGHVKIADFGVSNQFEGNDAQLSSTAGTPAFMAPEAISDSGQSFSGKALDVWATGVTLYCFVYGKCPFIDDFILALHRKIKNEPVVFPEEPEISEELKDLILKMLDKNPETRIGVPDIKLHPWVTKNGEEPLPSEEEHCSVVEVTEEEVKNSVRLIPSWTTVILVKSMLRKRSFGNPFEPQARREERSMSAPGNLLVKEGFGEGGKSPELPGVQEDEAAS
Chain of Mitogen-activated protein kinase 1 (P28482 whole entry): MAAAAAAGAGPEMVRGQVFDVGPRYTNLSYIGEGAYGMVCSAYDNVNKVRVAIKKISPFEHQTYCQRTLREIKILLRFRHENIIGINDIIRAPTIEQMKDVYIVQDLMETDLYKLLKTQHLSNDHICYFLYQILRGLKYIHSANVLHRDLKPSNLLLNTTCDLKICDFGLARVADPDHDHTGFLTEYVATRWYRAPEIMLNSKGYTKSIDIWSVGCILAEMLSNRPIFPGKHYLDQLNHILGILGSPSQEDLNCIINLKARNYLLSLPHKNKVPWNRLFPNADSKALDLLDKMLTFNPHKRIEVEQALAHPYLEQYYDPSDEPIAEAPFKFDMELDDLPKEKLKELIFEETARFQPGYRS
Chain of AP2-associated protein kinase 1 (Homo sapiens) (Q2M2I8 whole entry, looked up): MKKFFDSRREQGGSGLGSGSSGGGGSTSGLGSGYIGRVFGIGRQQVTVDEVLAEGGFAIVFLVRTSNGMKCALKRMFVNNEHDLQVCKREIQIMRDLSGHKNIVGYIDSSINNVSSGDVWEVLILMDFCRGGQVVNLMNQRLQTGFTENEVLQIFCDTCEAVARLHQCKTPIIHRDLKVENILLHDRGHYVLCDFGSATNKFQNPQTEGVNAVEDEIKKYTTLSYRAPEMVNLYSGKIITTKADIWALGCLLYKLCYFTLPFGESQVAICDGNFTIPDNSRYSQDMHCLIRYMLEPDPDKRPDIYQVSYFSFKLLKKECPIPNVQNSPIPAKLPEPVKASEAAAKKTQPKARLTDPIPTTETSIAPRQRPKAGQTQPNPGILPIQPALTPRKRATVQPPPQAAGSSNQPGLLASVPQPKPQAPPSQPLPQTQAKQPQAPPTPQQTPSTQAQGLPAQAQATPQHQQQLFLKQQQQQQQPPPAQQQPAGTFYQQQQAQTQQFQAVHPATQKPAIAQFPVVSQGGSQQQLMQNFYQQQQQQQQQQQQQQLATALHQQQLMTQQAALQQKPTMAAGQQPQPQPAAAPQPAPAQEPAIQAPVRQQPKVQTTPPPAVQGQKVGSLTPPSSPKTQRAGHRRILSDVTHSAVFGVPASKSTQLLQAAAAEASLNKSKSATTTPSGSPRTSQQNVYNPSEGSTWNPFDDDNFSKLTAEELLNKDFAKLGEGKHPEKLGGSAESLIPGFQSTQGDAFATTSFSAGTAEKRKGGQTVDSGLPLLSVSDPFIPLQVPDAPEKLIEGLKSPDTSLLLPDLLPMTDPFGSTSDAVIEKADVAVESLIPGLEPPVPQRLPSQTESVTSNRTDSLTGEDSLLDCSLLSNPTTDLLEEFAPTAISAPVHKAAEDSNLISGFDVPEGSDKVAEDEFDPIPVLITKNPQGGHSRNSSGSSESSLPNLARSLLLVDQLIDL

As a reminder, the inhibition is the percentage by which the read-out fell short of the control. As for `O[C@H]1CC[C@H](Nc2nccc(-c3n[nH]c4ccccc34)n2)CC1`, the inhibition in assay [1] is 99%; in assay [2], 100%; in assay [3] it was 99%; in assay [4], 99%; in assay [5], less than 50%; in assay [6], 85%. In addition, the inhibition in assay [7] was 82%; in assay [8], less than 50%.

For the molecule `O[C@H]1CC[C@H](Nc2nccc(-n3ccc4ccccc43)n2)CC1`, the inhibition is less than 50% in assay [1]; 95% in assay [2]; 84% in assay [3]; 70% in assay [4]; less than 50% in assay [5]; less than 50% in assay [6]. For the same molecule, the inhibition in assay [7] and in assay [8] was less than 50% each time.

With `O[C@H]1CC[C@H](Nc2nccc(-n3ncc4ccccc43)n2)CC1`, the inhibition in assay [1] is 79%; in assay [2], 99%; in assay [3] it was 97%; in assay [4], 95%; in assay [5], less than 50%; in assay [6], less than 50%. Moreover, the inhibition in assay [7] and in assay [8] was less than 50% in each case.

On to `O[C@H]1CC[C@H](Nc2nccc(-n3nnc4ccccc43)n2)CC1`, for which the inhibition was less than 50% in assay [1]; 98% in assay [2]; 96% in assay [3]; 98% in assay [4]; less than 50% in assay [5]; less than 50% in assay [6]. The inhibition in assay [7] and in assay [8] was less than 50% in each case.

On to `O=C([C@H]1CC[C@H](Nc2nccc(-n3nnc4ccccc43)n2)CC1)N1CCOCC1`, for which the inhibition in assay [1] is less than 50%; in assay [2], 94%; in assay [3], 95%; in assay [4] it was 98%; in assay [5], less than 50%; in assay [6], less than 50%. In addition, the inhibition is 86% in assay [7] and less than 50% in assay [8].

In the case of `CS(=O)(=O)CCCOc1cccc2c1ccn2-c1ccnc(N[C@H]2CC[C@H](C(=O)N3CCC(O)CC3)CC2)n1`, in assay [7], the inhibition was greater than 85%.

Consider `N[C@H]1CC[C@H](Nc2nccc(-n3nnc4ccccc43)n2)CC1`, for which the inhibition in assay [1] was 92%; in assay [2], 100%; in assay [3], 100%; in assay [4], 99%; in assay [5] it was 73%; in assay [6], less than 50%. For the same molecule, the inhibition in assay [7] and in assay [8] was less than 50% in each case.

For the origin of these results see ChEMBL document CHEMBL2424622, “Development of amino-pyrimidine inhibitors of c-Jun N-terminal kinase (JNK): kinase profiling guided optimization of a 1,2,3-benzotriazole lead” (Bioorg Med Chem Lett, 2013).
